Experimental data taken from ChEMBL document CHEMBL4346661, “Design, synthesis and evaluation of novel diaryl-1,5-diazoles derivatives bearing morpholine as potent dual COX-2/5-LOX inhibitors and antitumor agents” (Eur J Med Chem, 2019).

Key:
B16-F10 [1] = test: Induction of apoptosis in mouse B16F10 cells assessed as early apoptosis cells at 6.25 uM incubated for 48 hrs in presence of apoptosis inhibitor z-VAD-fmk by Annexin-V-FITC/propidium iodide staining-based flow cytometric analysis (reference value: 3.83%); assay type: functional
B16-F10 [2] = test: Induction of apoptosis in mouse B16F10 cells assessed as viable cells at 12.5 uM incubated for 48 hrs by Annexin-V-FITC/propidium iodide staining-based flow cytometric analysis (reference value: 94%); assay type: functional; conditions: B16-F10, 48 h, read-out: Activity
Outline: (§1)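 F10 cells were exposed to 0, 3.125, 6.25, 12.5 or 25 µM for 48 h. Cells were stained with Annexin V/PI and read by flow cytometry. Data are mean ± SD of three independent experiments.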

B16-F10 [3] = test: Induction of apoptosis in mouse B16F10 cells assessed as viable cells at 6.25 uM incubated for 48 hrs by Annexin-V-FITC/propidium iodide staining-based flow cytometric analysis (reference value: 94%); assay type: functional; conditions: B16-F10, 48 h, read-out: Activity; outline: as §1
B16-F10 [4] = test: Induction of apoptosis in mouse B16F10 cells assessed as late apoptosis cells at 12.5 uM incubated for 48 hrs in presence of apoptosis inhibitor z-VAD-fmk by Annexin-V-FITC/propidium iodide staining-based flow cytometric analysis (reference value: 3.13%); assay type: functional
B16-F10 [5] = test: Induction of apoptosis in mouse B16F10 cells assessed as late apoptosis cells at 6.25 uM incubated for 48 hrs in presence of apoptosis inhibitor z-VAD-fmk by Annexin-V-FITC/propidium iodide staining-based flow cytometric analysis (reference value: 3.13%); assay type: functional
B16-F10 [6] = test: Induction of apoptosis in mouse B16F10 cells assessed as necrosis cells at 3.125 uM incubated for 48 hrs in presence of apoptosis inhibitor z-VAD-fmk by Annexin-V-FITC/propidium iodide staining-based flow cytometric analysis (reference value: 0.558%); assay type: functional
B16-F10 [7] = test: Induction of apoptosis in mouse B16F10 cells assessed as late apoptosis cells at 3.125 uM incubated for 48 hrs by Annexin-V-FITC/propidium iodide staining-based flow cytometric analysis (reference value: 2.88%); assay type: functional; outline: as §1
B16-F10 [8] = test: Induction of apoptosis in mouse B16F10 cells assessed as necrosis cells at 12.5 uM incubated for 48 hrs by Annexin-V-FITC/propidium iodide staining-based flow cytometric analysis (reference value: 0.186%); assay type: functional; outline: as §1
B16-F10 [9] = test: Induction of cell cycle arrest in mouse B16F10 cells assessed as cell accumulation at G2 phase at 25 uM incubated for 48 hrs by propidium iodide staining-based flow cytometric analysis (reference value: 22.43%); assay type: functional
B16-F10 [10] = test: Induction of apoptosis in mouse B16F10 cells assessed as late apoptosis cells at 12.5 uM incubated for 48 hrs by Annexin-V-FITC/propidium iodide staining-based flow cytometric analysis (reference value: 2.88%); assay type: functional; outline: as §1
B16-F10 [11] = test: Induction of cell cycle arrest in mouse B16F10 cells assessed as cell accumulation at G2 phase at 3.125 uM incubated for 48 hrs by propidium iodide staining-based flow cytometric analysis (reference value: 22.43%); assay type: functional
B16-F10 [12] = test: Induction of apoptosis in mouse B16F10 cells assessed as late apoptosis cells at 25 uM incubated for 48 hrs in presence of apoptosis inhibitor z-VAD-fmk by Annexin-V-FITC/propidium iodide staining-based flow cytometric analysis (reference value: 3.13%); assay type: functional
A549 = test: Antiproliferative activity against human A549 cells incubated for 48 hrs by MTT assay; assay type: functional, cell-based; conditions: A549, 48 h
Outline: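 MTT assay on F10 (murine melanoma), HeLa, A549, MCF-7 and 293T (human renal epithelium) cells. IC50 given as mean ± SD of three independent experiments.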

Question: What does the source list for `NS(=O)(=O)c1ccc(-n2nc(C(=O)NCCCN3CCOCC3)cc2-c2ccc(C(F)(F)F)cc2)cc1`?
Answer: Activity (B16-F10 [1]): 5.74%; viability at 12.5 µM (B16-F10 [2]): 73.7%; viability at 6.25 µM (B16-F10 [3]): 77.2%; Activity (B16-F10 [4]): 9.78%; Activity (B16-F10 [5]): 5.34%; Activity (B16-F10 [6]): 0.23%; Activity (B16-F10 [7]): 4.9%; Activity (B16-F10 [8]): 0.685%; Activity (B16-F10 [9]): 33.6%; Activity (B16-F10 [10]): 5.09%; Activity (B16-F10 [11]): 28.69%; Activity (B16-F10 [12]): 9.1%; IC50 (A549): 11 µM
